Legend:
[1] = molecular target: 5-hydroxytryptamine receptor 2B (Rattus norvegicus, UniProt P30994); experiment: Antagonistic affinity measured as pA2 value on 5-hydroxytryptamine 2B receptor of the rat stomach fundus; assay type: functional, tissue-based; settings: read-out: pA2 (converted)
[2] = molecular target: 5-HT2C receptor (Homo sapiens); experiment: Antagonistic binding affinity measured against 5-hydroxytryptamine 2C receptor (human clone expressed in 293 cells) using [3H]mesulergine as radioligand
[3] = molecular target: T1, 5-hydroxytryptamine receptor 2C (Homo sapiens, UniProt P28335); experiment: (§1) Selectivity as the ratio of Ki value towards 5-hydroxytryptamine 2C receptor to that of pA2 value towards 5-hydroxytryptamine 2B receptor; assay type: functional
T1 sequence (P28335 whole entry): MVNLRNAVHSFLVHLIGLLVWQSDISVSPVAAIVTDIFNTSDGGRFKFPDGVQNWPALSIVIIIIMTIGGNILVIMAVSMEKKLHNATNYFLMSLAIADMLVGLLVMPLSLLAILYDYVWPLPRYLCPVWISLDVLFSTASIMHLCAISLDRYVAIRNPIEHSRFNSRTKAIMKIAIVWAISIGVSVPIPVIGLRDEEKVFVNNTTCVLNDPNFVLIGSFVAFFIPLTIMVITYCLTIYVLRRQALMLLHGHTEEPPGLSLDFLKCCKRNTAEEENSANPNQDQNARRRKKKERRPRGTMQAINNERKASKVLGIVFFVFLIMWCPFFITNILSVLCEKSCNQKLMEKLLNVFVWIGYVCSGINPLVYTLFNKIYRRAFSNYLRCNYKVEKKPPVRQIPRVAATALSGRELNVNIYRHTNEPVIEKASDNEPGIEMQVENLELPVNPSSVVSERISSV

[4] = molecular target: 5-hydroxytryptamine receptor 1E (Homo sapiens, UniProt P28566); experiment: The binding affinity (pKi) measured against 5-hydroxytryptamine 1E receptor (cloned human receptors in CHO cells) using […] as radioligand; assay type: cell-based
Sequence of 5-hydroxytryptamine receptor 1E (P28566 whole entry): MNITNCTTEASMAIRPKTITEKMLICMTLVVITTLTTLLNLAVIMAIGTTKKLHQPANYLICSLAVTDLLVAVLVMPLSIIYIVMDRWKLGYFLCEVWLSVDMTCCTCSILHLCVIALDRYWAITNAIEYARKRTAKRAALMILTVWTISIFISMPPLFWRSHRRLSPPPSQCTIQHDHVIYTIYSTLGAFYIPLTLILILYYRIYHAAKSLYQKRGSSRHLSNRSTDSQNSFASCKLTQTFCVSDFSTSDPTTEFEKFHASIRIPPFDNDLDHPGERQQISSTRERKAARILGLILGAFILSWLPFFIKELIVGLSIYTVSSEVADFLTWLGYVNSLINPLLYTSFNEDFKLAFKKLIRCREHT
In short: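 Radioligand binding at cloned human 5-HT1E receptors expressed in CHO cells, labelled with [3H]-5-HT.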

[5] = molecular target: T2, Adrenergic receptor alpha-1 (Rattus norvegicus, UniProt P15823+P23944+P43140); experiment: The binding affinity (pKi) measured against Alpha-1 adrenergic receptor of rat cortex using [3H]prazosin as radioligand
T2 sequence (P15823 whole entry): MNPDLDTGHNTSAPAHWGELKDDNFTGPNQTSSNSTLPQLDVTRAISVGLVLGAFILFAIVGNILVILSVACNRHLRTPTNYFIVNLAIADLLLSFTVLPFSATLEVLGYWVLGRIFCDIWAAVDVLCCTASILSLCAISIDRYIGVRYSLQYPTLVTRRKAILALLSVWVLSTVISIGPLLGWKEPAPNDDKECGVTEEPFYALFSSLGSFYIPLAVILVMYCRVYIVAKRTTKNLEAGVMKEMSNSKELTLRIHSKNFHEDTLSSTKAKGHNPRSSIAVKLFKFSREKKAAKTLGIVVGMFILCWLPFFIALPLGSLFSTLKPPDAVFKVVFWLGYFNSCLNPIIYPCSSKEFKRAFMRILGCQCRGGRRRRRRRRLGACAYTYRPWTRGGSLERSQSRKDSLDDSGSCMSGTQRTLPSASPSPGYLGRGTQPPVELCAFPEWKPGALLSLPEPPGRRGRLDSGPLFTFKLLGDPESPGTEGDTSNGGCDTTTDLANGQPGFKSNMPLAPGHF
T2 sequence (P23944 whole entry): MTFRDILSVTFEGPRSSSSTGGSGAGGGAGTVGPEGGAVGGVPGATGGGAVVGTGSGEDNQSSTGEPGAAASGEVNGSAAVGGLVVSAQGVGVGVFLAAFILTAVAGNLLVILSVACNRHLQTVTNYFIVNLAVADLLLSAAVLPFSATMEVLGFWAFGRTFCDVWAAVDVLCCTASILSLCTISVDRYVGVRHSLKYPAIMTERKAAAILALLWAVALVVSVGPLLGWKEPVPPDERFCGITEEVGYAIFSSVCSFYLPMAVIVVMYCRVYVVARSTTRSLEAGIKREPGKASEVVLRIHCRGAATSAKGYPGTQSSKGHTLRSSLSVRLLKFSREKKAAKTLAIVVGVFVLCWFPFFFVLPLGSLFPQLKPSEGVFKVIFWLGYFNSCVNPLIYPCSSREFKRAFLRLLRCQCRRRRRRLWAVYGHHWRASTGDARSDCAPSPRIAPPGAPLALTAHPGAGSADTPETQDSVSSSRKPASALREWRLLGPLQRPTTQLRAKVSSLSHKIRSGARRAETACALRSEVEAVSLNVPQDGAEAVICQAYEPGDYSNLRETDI
T2 sequence (P43140 whole entry): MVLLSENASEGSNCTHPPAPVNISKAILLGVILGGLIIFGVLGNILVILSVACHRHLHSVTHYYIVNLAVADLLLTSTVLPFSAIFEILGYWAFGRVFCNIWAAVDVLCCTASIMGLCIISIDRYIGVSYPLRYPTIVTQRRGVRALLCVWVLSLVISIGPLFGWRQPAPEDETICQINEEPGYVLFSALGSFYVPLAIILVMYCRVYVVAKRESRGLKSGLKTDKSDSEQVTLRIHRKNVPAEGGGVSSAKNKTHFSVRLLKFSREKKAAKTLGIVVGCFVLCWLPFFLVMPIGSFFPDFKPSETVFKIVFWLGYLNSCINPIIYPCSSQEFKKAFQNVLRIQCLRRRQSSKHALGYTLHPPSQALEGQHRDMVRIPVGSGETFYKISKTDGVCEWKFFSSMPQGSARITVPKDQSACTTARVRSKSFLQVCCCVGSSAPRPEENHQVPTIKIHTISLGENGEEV

Histamine H1 receptor = Histamine H1 receptor (Cavia porcellus, UniProt P31389); experiment: The binding affinity (pKi) measured against histamine H1 receptor of guinea pig cerebellum using [3H]mepyramine as radioligand; assay type: tissue-based
Sequence of Histamine H1 receptor (P31389 whole entry): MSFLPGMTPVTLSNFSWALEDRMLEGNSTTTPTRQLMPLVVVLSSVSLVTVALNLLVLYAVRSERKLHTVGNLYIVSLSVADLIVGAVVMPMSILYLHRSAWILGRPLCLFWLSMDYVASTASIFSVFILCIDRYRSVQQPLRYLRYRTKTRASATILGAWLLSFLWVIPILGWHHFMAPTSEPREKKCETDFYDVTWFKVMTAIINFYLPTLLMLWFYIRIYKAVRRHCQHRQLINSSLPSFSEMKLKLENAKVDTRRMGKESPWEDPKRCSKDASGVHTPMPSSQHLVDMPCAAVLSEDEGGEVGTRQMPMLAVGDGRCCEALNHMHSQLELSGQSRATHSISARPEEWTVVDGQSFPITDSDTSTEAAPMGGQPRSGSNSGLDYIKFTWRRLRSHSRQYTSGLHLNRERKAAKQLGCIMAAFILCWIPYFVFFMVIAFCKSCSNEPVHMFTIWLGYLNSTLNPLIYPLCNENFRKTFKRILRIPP

[6] = molecular target: GABA-A receptor; anion channel; experiment: Inhibition of [3H]muscimol binding to Gamma-aminobutyric acid A (GABA-A) receptor of rat cortex
D(2) dopamine receptor = D(2) dopamine receptor (Homo sapiens, UniProt P14416); experiment: In vitro binding affinity was measured on Dopamine receptor D2
Sequence of D(2) dopamine receptor (P14416 whole entry): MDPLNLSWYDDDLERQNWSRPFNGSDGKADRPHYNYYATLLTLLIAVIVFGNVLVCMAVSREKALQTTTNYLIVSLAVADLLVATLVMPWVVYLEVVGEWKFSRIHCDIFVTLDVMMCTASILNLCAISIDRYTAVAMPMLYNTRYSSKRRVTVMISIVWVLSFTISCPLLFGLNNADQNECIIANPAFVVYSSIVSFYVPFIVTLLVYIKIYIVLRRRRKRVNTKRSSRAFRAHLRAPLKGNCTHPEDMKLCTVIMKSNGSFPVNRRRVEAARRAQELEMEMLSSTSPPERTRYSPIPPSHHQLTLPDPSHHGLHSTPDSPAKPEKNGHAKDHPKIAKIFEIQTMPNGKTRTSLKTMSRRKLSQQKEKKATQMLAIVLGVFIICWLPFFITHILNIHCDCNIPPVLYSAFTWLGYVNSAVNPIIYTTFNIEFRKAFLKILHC

D(1A) dopamine receptor = D(1A) dopamine receptor (Homo sapiens, UniProt P21728); experiment: The binding affinity (pKi) measured against Dopamine receptor D1 using [3H]-SCH- 23390 as radioligand
Sequence of D(1A) dopamine receptor (P21728 whole entry): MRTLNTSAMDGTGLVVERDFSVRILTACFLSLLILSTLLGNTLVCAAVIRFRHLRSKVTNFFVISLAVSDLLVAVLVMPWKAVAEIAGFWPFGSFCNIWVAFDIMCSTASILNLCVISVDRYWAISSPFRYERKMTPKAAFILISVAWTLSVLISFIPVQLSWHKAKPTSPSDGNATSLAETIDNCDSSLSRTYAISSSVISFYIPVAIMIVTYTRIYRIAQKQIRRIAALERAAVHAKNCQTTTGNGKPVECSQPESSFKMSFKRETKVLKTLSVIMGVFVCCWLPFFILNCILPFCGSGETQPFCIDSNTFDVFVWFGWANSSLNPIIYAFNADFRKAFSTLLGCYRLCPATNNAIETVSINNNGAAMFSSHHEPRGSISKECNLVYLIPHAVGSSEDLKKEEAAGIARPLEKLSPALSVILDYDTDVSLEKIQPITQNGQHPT
In short: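 Binding at cloned human dopamine D1 receptors expressed in LTK cells.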

[7] = as §1; assay type: functional
[8] = molecular target: 5-hydroxytryptamine receptor 2A (Homo sapiens, UniProt P28223); experiment: Antagonistic binding affinity measured against 5-hydroxytryptamine 2A receptor (human clone expressed in 293 cells) using [3H]ketanserin as radioligand; assay type: cell-based, HEK293
Sequence of 5-hydroxytryptamine receptor 2A (P28223 whole entry): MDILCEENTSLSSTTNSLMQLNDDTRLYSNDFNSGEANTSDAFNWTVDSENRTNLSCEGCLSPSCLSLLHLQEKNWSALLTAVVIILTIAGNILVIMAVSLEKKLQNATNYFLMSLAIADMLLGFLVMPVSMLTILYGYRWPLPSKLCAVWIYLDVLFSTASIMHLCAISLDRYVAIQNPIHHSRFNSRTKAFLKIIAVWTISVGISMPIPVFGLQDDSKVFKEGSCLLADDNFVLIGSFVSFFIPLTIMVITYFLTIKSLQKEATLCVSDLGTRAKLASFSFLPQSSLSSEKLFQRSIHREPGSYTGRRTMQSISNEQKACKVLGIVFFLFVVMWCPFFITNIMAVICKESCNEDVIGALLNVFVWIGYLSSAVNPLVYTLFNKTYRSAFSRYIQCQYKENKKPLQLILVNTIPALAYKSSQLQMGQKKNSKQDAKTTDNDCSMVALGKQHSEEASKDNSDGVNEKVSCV

[9] = molecular target: T1, 5-hydroxytryptamine receptor 2C; experiment: Antagonistic binding affinity measured against 5-hydroxytryptamine 2C receptor (human clone expressed in 293 cells) using [3H]mesulergine as radioligand; assay type: cell-based, HEK293

Sequence of 5-hydroxytryptamine receptor 2B (P30994 whole entry): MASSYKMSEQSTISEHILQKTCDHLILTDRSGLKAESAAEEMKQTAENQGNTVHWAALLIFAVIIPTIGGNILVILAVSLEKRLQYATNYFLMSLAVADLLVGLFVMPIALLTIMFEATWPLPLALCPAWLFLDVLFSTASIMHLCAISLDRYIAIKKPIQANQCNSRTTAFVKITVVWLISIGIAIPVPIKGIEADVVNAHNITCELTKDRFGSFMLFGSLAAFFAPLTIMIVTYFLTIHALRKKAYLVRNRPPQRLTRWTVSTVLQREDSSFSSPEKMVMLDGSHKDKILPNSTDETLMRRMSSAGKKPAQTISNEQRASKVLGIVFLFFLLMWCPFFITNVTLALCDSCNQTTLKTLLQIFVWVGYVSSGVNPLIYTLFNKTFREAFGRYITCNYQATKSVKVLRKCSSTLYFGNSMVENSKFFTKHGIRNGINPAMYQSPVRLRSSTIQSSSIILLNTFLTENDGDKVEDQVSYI

SMILES	Kb [1]	Ki [2]	Ki [3]	further results
Cc1cc(NC(=O)Nc2ccc3sccc3c2)on1	46.8 nM	> 6310 nM	89.1 nM	–
Cc1cc(NC(=O)Nc2ccc3c(ccn3C)c2)on1	69.2 nM	> 6310 nM	347 nM	–
Cn1ccc2cc(NC(=O)Nc3cccnc3)ccc21	38.9 nM	–	110 nM	–
Cc1cc(NC(=O)Nc2ccc3c(ccn3C)c2)sn1	11.2 nM	–	–	Ki [4]: > 100000 nM; Log Ki [5]: > -5.5; Ki (Histamine H1 receptor): > 10000 nM; Log Ki [6]: > -5; Ki (D(2) dopamine receptor): > 31600 nM; Ki (D(1A) dopamine receptor): > 10000 nM
Cc1cc(NC(=O)Nc2ccc3sccc3c2)sn1	15.1 nM	–	–	Selectivity [7]: 27; Ki [8]: 6310 nM; Ki [9]: 417 nM

Reference: ChEMBL document CHEMBL1128263, “N-(1-methyl-5-indolyl)-N'-(3-methyl-5-isothiazolyl)urea: a novel, high-affinity 5-HT2B receptor antagonist” (J Med Chem, 1995)
